# Assays:
# Assay type in all cases: physicochemical
# [1] = Circular dichroism spectra; conditions: 5°C; for [θ]222 Benign (mean residue ellipticity at 222 nm): CD, peptide 211μm to 265μm (0.2 mg/ml), 1 mm cell, average of 6 scans; for [θ]222 Benign (mean residue ellipticity at 222 nm) / [θ]222/[θ]208 Benign: benign buffer (100mM KCl, 50mM PO4, pH 7); for [θ]222/[θ]208 50% TFE / [θ]222/[θ]208 Benign: ratio of mean residue ellipticity at 222 nm and 208 nm; for [θ]222/[θ]208 50% TFE: 50/50 benign buffer/TFE (v/v)
# Summary of the method: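 Disulfide-bridged peptides (N-acetylated, C-amidated, N-terminal Cys-Gly-Gly, air-oxidised overnight at 4°C in 100mM ammonium bicarbonate pH 8.3). Stocks of 2mg/mL in benign buffer are diluted to 0.2 mg/ml in benign buffer or buffer with 50% TFE. Concentration is by amino acid analysis. Scans run 190–255 nm in 0.5 nm steps at 50 nm per minute. Ellipticity is converted to molar ellipticity using mean residue weight, path length and concentration.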
# [2] = Thermal denaturation by circular dichroism spectroscopy at 222 nm; conditions: CD at 222 nm, benign buffer (100mM KCl, 50mM PO4, pH 7), 5°C to 90°C in 0.5°C increments, 60°C/hour, from plot of fraction folded versus temperature
# Summary of the method: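 Disulfide-bridged two-stranded peptides (air-oxidised overnight at 4°C in 100mM ammonium bicarbonate, pH 8.3) diluted to 0.2 mg/ml in 100mM KCl, 50mM PO4, pH 7 (1 mm cell). Concentration by amino acid analysis. Ellipticity at 222 nm scanned 5°C to 90°C, 0.5°C steps, 60°C/hour. Fraction folded from observed, fully folded and fully unfolded ellipticities. Tm is the 50%-unfolded temperature; ΔTm is taken versus native peptide.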
# [3] = RP-HPLC temperature profiling of peptide self-association; conditions: Gemini C18, 100mM NaClO4, 10mM NH4H2PO4, pH 7, 2%B per minute, 5°C - 80°C in 3°C increments, peptide 1.7mg/ml, retention times normalized to 5°C minus random coil control peptide
# Summary of the method: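 Gradient is 0-100%B over 50 minutes; eluent B is 50/50 H2O/CH3CN with the same salts. Retention time at each temperature minus that at 5°C gives the normalised value. Association parameter = peptide normalised value minus control normalised value; the maximum is reported.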
# [4] = listed as R101A/L110A/K112A/K118A
Substance,[θ]222 Benign (mean residue ellipticity at 222 nm) [1],[θ]222/[θ]208 50% TFE [1] [deg cm^2 dmol^-1],[θ]222/[θ]208 Benign [1] [deg cm^2 dmol^-1],[θ]222/[θ]208 Benign ([1]; listed as native peptide),Tm (temperature at which 50% of the peptide is unfolded) [2] [°C],"PA,Max (maximum association parameter, self-association) [3]","Tm (temperature at which 50% of the peptide is unfolded) [2, 4]","PA,Max (maximum association parameter, self-association) [3, 4]"
"Native: native tropomyosin 85-119 coiled-coil sequence with N-terminal Cys-Gly-Gly linker, N-acetylated, C-amidated, disulfide-bridged (Ac-CGGVASLNRRIQLVEEELDRAQERLATALQKLEEAEKA-NH2; also: disulfide-bridged two-stranded dimer (linker Cys); UniProt P09493 85-119, looked up, fragment)","-36,213 deg cm^2 dmol^-1",0.96,1.08,greater than 1 deg cm^2 dmol^-1,52.9,3.4,,
"TM2: TM85-119 analog with K118A substitution (VASLNRRIQLVEEELDRAQERLATALQKLEEAEAA; not fully specified; Cys-Gly-Gly linker; UniProt P09493 85-119, looked up, variant K118A)","-30,548 deg cm^2 dmol^-1",0.97,1.08,,48.7,2.7,,
"TM3: TM85-119 analog with K112A/K118A substitutions (VASLNRRIQLVEEELDRAQERLATALQALEEAEAA; not fully specified; Cys-Gly-Gly linker; UniProt P09493 85-119, looked up, variant K112A K118A)","-29,457 deg cm^2 dmol^-1",0.97,1.08,,45.3,2.4,,
"TM4: TM85-119 analog with R101A substitution (VASLNRRIQLVEEELDAAQERLATALQKLEEAEKA; not fully specified; Cys-Gly-Gly linker; UniProt P09493 85-119, looked up, variant R101A)","-34,390 deg cm^2 dmol^-1",0.96,1.08,,46.0,1.8,,
"TM7: TM85-119 analog with R101A/L110A/K112A/K118A substitutions (VASLNRRIQLVEEELDAAQERLATAAQALEEAEAA; not fully specified; Cys-Gly-Gly linker; UniProt P09493 85-119, looked up, variant R101A L110A K112A K118A)","-9,578 deg cm^2 dmol^-1",0.97,0.86,,<5,0,less than 5 °C,zero
